Source: ChEMBL document CHEMBL3352332, “Synthesis and SAR study of novel anticancer and antimicrobial naphthoquinone amide derivatives” (Bioorg Med Chem Lett, 2014)
≈ marks a conversion by molar mass, not a printed value. Calls of active or inactive are those of the source. The calls are words filed in the database; no cut-off is given here.

Columns and labels:
[1] = test system: Staphylococcus aureus; assay: Antibacterial activity against methicillin-resistant Staphylococcus aureus by NCCLS method; assay type: functional
[2] = test system: Pseudomonas aeruginosa; assay: Antibacterial activity against Pseudomonas aeruginosa MTCC 201 at 100 ug/well after 24 hrs by well diffusion assay; assay type: functional
Summary of the method: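 17 h bacterial cultures swabbed onto Mueller Hinton agar; after 10 min wells were cut with a cork borer and loaded with compound from a 10 mg/mL stock, with a DMSO control. Plates were held at 37 °C for 24 h, and susceptibility was read as the diameter of the zone of inhibition in mm.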

[3] = test system: Staphylococcus aureus; assay: Antibacterial activity against methicillin-resistant Staphylococcus aureus at 100 ug/well after 24 hrs by well diffusion assay; assay type: functional; settings: for zone of inhibition at 100 µg/disc: read-out: DIZ
Summary of the method: (§1)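 Agar well diffusion on Mueller Hinton agar: 17 h cultures swabbed over the surface, wells cut with a cork borer after 10 min. Each well loaded with 10 µl of a 10 mg/mL DMSO stock (100 µg/well), with a DMSO control well. Plates incubated at 37 °C for 24 h. Zone of inhibition diameter measured in mm.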

[4] = test system: Candida albicans; assay: Antifungal activity against fluconazole-resistant Candida albicans at 100 ug/well after 24 hrs by well diffusion assay; assay type: functional; settings: for zone of inhibition at 100 µg/disc: read-out: DIZ; summary of the method: as §1
[5] = test system: Candida albicans; assay: Antifungal activity against fluconazole-resistant Candida albicans by NCCLS method; assay type: functional
[6] = test system: HeLa; assay: Cytotoxicity against human HeLa cells assessed as reduction in cell viability after 48 hrs by MTT assay; assay type: functional, cell-based
[7] = test system: SAS; assay: Cytotoxicity against human SAS cells assessed as reduction in cell viability after 48 hrs by MTT assay; assay type: functional, cell-based

| SMILES | MIC [1] [µg/mL] | diameter of the inhibition zone (DIZ) [2] | zone of inhibition at 100 µg/disc [3] [mm] | diameter of the inhibition zone (DIZ) [4] | MIC [5] [µg/mL] | zone of inhibition at 100 µg/disc [4] [mm] | diameter of the inhibition zone (DIZ) [3] | IC50 [6] [µM] | IC50 [7] [µM] | zone of inhibition at 100 µg/disc ([2]; MTCC 201, 24 h, read-out: DIZ) [mm] |
| --- | --- | --- | --- | --- | --- | --- | --- | --- | --- | --- |
| COC(=O)[C@H](Cc1ccccc1)NC(=O)CSC1=C(OC)C(=O)c2ccccc2C1=O | 62.5 (≈ 142 µM) | inactive | 14 | inactive |  |  |  |  |  |  |
| COC(=O)CNC(=O)CSC1=C(C)C(=O)c2ccccc2C1=O | 15.6 (≈ 46.8 µM) | inactive | 23 |  | 15.6 (≈ 46.8 µM) | 22 |  |  |  |  |
| CC[C@H](C)[C@H](NC(=O)CSC1=C(C)C(=O)c2cccc(OC)c2C1=O)C(=O)OC |  | inactive |  | inactive |  |  | inactive |  |  |  |
| COC(=O)[C@H](CC(C)C)NC(=O)CSC1=C(OC)C(=O)c2ccccc2C1=O | 7.8 (≈ 19.2 µM) | inactive | 21 |  | 62.5 (≈ 154 µM) | 19 |  | 63 | 25.5 |  |
| COC(=O)[C@H](C)NC(=O)CSC1=C(OC)C(=O)c2ccccc2C1=O | 62.5 (≈ 172 µM) | inactive | 19 |  | 62.5 (≈ 172 µM) | 26 |  | 39 | 14 |  |
| COC(=O)CCCNC(=O)CSC1=C(OC)C(=O)c2ccccc2C1=O | 15.6 (≈ 41.3 µM) | inactive | 26 |  | 15.6 (≈ 41.3 µM) | 26 |  | 24 | 24.5 |  |
| COC(=O)[C@@H](NC(=O)CSC1=CC(=O)c2cccc(OC)c2C1=O)C(C)C | 15.6 (≈ 39.9 µM) | inactive | 15 |  | 15.6 (≈ 39.9 µM) | 12 |  | > 100 | 45 |  |
| COC(=O)[C@H](Cc1ccccc1)NC(=O)CSC1=C(C)C(=O)c2cccc(OC)c2C1=O | 125 (≈ 276 µM) | inactive | 15 |  | 125 (≈ 276 µM) | 13 |  | > 100 | 56.5 |  |
| CC1=CC(=O)c2ccccc2C1=O [MENADIONE] | 15.6 (≈ 90.6 µM) | inactive | 11 |  | 15.6 (≈ 90.6 µM) | 11 |  | 18 | 14 |  |
| COC(=O)[C@@H](NC(=O)CSC1=C(C)C(=O)c2ccccc2C1=O)C(C)C | 15.6 (≈ 41.6 µM) | inactive | 19 |  | 15.6 (≈ 41.6 µM) | 19 |  | 20 | 16 |  |
| COC(=O)[C@H](CC(C)C)NC(=O)CSC1=CC(=O)c2cccc(OC)c2C1=O | 7.8 (≈ 19.2 µM) | inactive | 11 |  | 7.8 (≈ 19.2 µM) | 12 |  |  |  |  |
| CC[C@H](C)[C@H](NC(=O)CSC1=C(OC)C(=O)c2ccccc2C1=O)C(=O)OC | 7.8 (≈ 19.2 µM) | inactive | 15 |  | 7.8 (≈ 19.2 µM) | 12 |  | 82 | 60 |  |
| COC(=O)CCCNC(=O)CSC1=C(C)C(=O)c2ccccc2C1=O | 15.6 (≈ 43.2 µM) | inactive | 13 |  | 15.6 (≈ 43.2 µM) | 12 |  |  |  |  |
| CC[C@H](C)[C@H](NC(=O)CSC1=C(C)C(=O)c2ccccc2C1=O)C(=O)OC | 15.6 (≈ 40.1 µM) | inactive | 16 |  | 15.6 (≈ 40.1 µM) | 19 |  |  |  |  |
| COC(=O)[C@H](CC(C)C)NC(=O)CSC1=C(C)C(=O)c2ccccc2C1=O | 15.6 (≈ 40.1 µM) | inactive | 18 |  | 15.6 (≈ 40.1 µM) | 20 |  |  |  |  |
| COC(=O)[C@H](CC(C)C)NC(=O)CSC1=C(C)C(=O)c2cccc(OC)c2C1=O | 7.8 (≈ 18.6 µM) | inactive | 21 |  | 7.8 (≈ 18.6 µM) | 25 |  | > 100 | 78.5 |  |
| COC(=O)[C@H](C)NC(=O)CSC1=CC(=O)c2cccc(OC)c2C1=O | 7.8 (≈ 21.5 µM) | inactive | 15 | inactive |  |  |  |  |  |  |

| SMILES | MIC [1] [µg/mL] | diameter of the inhibition zone (DIZ) [2] | zone of inhibition at 100 µg/disc [3] [mm] | diameter of the inhibition zone (DIZ) [4] | MIC [5] [µg/mL] | zone of inhibition at 100 µg/disc [4] [mm] | diameter of the inhibition zone (DIZ) [3] | IC50 [6] [µM] | IC50 [7] [µM] | zone of inhibition at 100 µg/disc ([2]; MTCC 201, 24 h, read-out: DIZ) [mm] |
| --- | --- | --- | --- | --- | --- | --- | --- | --- | --- | --- |
| COC(=O)[C@H](Cc1ccccc1)NC(=O)CSC1=CC(=O)c2cccc(OC)c2C1=O | 7.8 (≈ 17.7 µM) | inactive | 15 |  | 7.8 (≈ 17.7 µM) | 17 |  | 58 | 40 |  |
| CN[C@@H]1[C@H](O[C@H]2[C@H](O[C@H]3[C@H](O)[C@@H](O)[C@H](N=C(N)N)[C@@H](O)[C@@H]3N=C(N)N)O[C@@H](C)[C@]2(O)C=O)O[C@@H](CO)[C@H](O)[C@H]1O [STREPTOMYCIN] | 3.9 (≈ 6.71 µM) |  | 24 | inactive |  |  |  |  |  | 13 |
| CC[C@H](C)[C@H](NC(=O)CSC1=CC(=O)c2cccc(OC)c2C1=O)C(=O)OC | 15.6 (≈ 38.5 µM) | inactive | 19 |  | 15.6 (≈ 38.5 µM) | 15 |  | 94.5 | 63 |  |
| COC(=O)[C@H](C)NC(=O)CSC1=C(C)C(=O)c2ccccc2C1=O | 15.6 (≈ 44.9 µM) | inactive | 23 |  | 15.6 (≈ 44.9 µM) | 26 |  |  |  |  |
| COC(=O)CNC(=O)CSC1=CC(=O)c2cccc(OC)c2C1=O | 3.9 (≈ 11.2 µM) | inactive | 19 |  | 7.9 (≈ 22.6 µM) | 19 |  | > 100 | > 100 |  |
| COC(=O)CCCNC(=O)CSC1=C(C)C(=O)c2cccc(OC)c2C1=O | 15.6 (≈ 39.9 µM) | inactive | 20 |  | 15.6 (≈ 39.9 µM) | 21 |  |  |  |  |
| COC(=O)CCCNC(=O)CSC1=CC(=O)c2cccc(OC)c2C1=O |  | inactive | 12 | inactive |  |  |  |  |  |  |
| COC(=O)CNC(=O)CSC1=C(OC)C(=O)c2ccccc2C1=O | 15.6 (≈ 44.7 µM) | inactive | 17 |  | 15.6 (≈ 44.7 µM) | 16 |  | 77.5 | 12 |  |
| COC(=O)[C@H](Cc1ccccc1)NC(=O)CSC1=C(C)C(=O)c2ccccc2C1=O | 15.6 (≈ 36.8 µM) | inactive | 13 |  | 15.6 (≈ 36.8 µM) | 16 |  |  |  |  |
| O=C1C=CC(=O)c2c(O)cccc21 |  | inactive |  | inactive |  |  | inactive |  |  |  |
| COC(=O)[C@@H](NC(=O)CSC1=C(OC)C(=O)c2ccccc2C1=O)C(C)C | 15.6 (≈ 39.9 µM) | inactive | 18 |  | 15.6 (≈ 39.9 µM) | 20 |  | 93.5 | 56 |  |
| CC1=CC(=O)c2c(O)cccc2C1=O [PLUMBAGIN] | 125 (≈ 664 µM) | inactive | 12 |  | 125 (≈ 664 µM) | 12 |  | 25.5 | 3 |  |
| OC(Cn1cncn1)(Cn1cncn1)c1ccc(F)cc1F |  | inactive |  | inactive |  |  | inactive |  |  |  |
| COC(=O)[C@H](C)NC(=O)CSC1=C(C)C(=O)c2cccc(OC)c2C1=O | 125 (≈ 331 µM) | inactive | 18 |  | 125 (≈ 331 µM) | 18 |  |  |  |  |
| O=C1C=C(O)C(=O)c2ccccc21 [LAWSONE] | 125 (≈ 718 µM) | inactive | 12 |  | 250 (≈ 1440 µM) | 14 |  | > 100 | > 100 |  |
| COC(=O)CNC(=O)CSC1=C(C)C(=O)c2cccc(OC)c2C1=O | 125 (≈ 344 µM) | inactive | 20 |  | 125 (≈ 344 µM) | 21 |  |  |  |  |
| COC(=O)[C@@H](NC(=O)CSC1=C(C)C(=O)c2cccc(OC)c2C1=O)C(C)C | 15.6 (≈ 38.5 µM) | inactive | 12 |  | 7.8 (≈ 19.2 µM) | 13 |  |  |  |  |
